# Tests used:
# Enterococcus faecalis [1] = assay: Antibacterial activity against 10^4 CFU Enterococcus faecalis 08-12 after 18 hrs by CLSI agar dilution method; format: functional; settings: 08-12, 18 h
# Escherichia coli [2] = assay: Antibacterial activity against 10^4 CFU Escherichia coli 08-21 after 18 hrs by CLSI agar dilution method; format: functional; settings: 08-21, 18 h
# Enterococcus faecium [3] = assay: Antibacterial activity against 10^4 CFU Enterococcus faecium 06-7 after 18 hrs by CLSI agar dilution method; format: functional; settings: 06-7, 18 h
# Klebsiella pneumoniae [4] = assay: Antibacterial activity against 10^4 CFU Klebsiella pneumoniae 09-23 after 18 hrs by CLSI agar dilution method; format: functional; settings: 09-23, 18 h
# Staphylococcus aureus [5] = assay: Antibacterial activity against 10^4 CFU Staphylococcus aureus ATCC 25923 after 18 hrs by CLSI agar dilution method; format: functional; settings: ATCC 25923, 18 h
# Klebsiella pneumoniae [6] = assay: Antibacterial activity against 10^4 CFU Klebsiella pneumoniae 09-22 after 18 hrs by CLSI agar dilution method; format: functional; settings: 09-22, 18 h
# Enterococcus faecium [7] = assay: Antibacterial activity against 10^4 CFU Enterococcus faecium 08-2 after 18 hrs by CLSI agar dilution method; format: functional; settings: 08-2, 18 h
# [8] = test system: Staphylococcus epidermidis; assay: Antibacterial activity against 10^4 CFU methicillin-sensitive Staphylococcus epidermidis 09-6 after 18 hrs by CLSI agar dilution method; format: functional; settings: 09-6, 18 h
# Enterococcus faecalis [9] = assay: Antibacterial activity against 10^4 CFU Enterococcus faecalis 08-10 after 18 hrs by CLSI agar dilution method; format: functional; settings: 08-10, 18 h
# Pseudomonas aeruginosa [10] = assay: Antibacterial activity against 10^4 CFU Pseudomonas aeruginosa ATCC 27853 after 18 hrs by CLSI agar dilution method; format: functional; settings: ATCC 27853, 18 h
# Staphylococcus aureus [11] = assay: Antibacterial activity against 10^4 CFU methicillin-sensitive Staphylococcus aureus 08-1 after 18 hrs by CLSI agar dilution method; format: functional; settings: 08-1, 18 h
# Escherichia coli [12] = assay: Antibacterial activity against 10^4 CFU Escherichia coli ATCC 25922 after 18 hrs by CLSI agar dilution method; format: functional; settings: ATCC 25922, 18 h
# Staphylococcus aureus [13] = assay: Antibacterial activity against 10^4 CFU methicillin-resistant Staphylococcus aureus 08-1 after 18 hrs by CLSI agar dilution method; format: functional; settings: 08-1, 18 h
# [14] = test system: Staphylococcus epidermidis; assay: Antibacterial activity against 10^4 CFU methicillin-resistant Staphylococcus epidermidis 09-2 after 18 hrs by CLSI agar dilution method; format: functional; settings: 09-2, 18 h
# [15] = Cytotoxicity against MDCK cells after 48 hrs by CPE assay; format: cell-based, Canis lupus familiaris; settings: dog
# In short: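 MDCK cells kept in Minimum Essential Medium with Earle's salt plus 10% fetal bovine serum at 37 °C, 5% CO₂. […] Medium then replaced by assay medium with or without compound. After 48 h exposure, viability read by CPE assay. CC₅₀ calculated by Reed–Muench analysis.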
# Streptococcus pneumoniae = assay: Antibacterial activity against 10^4 CFU Streptococcus pneumoniae 08-4 after 18 hrs by CLSI agar dilution method; format: functional; settings: 08-4, 18 h
# Pseudomonas aeruginosa [16] = assay: Antibacterial activity against 10^4 CFU Pseudomonas aeruginosa 09-32 after 18 hrs by CLSI agar dilution method; format: functional; settings: 09-32, 18 h
Structure (SMILES),MIC (Enterococcus faecalis [1]),MIC (Escherichia coli [2]),MIC (Enterococcus faecium [3]),MIC (Klebsiella pneumoniae [4]),MIC (Staphylococcus aureus [5]),MIC (Klebsiella pneumoniae [6]),MIC (Enterococcus faecium [7]),MIC [8],MIC (Enterococcus faecalis [9]),MIC (Pseudomonas aeruginosa [10]),MIC (Staphylococcus aureus [11]),MIC (Escherichia coli [12]),MIC (Staphylococcus aureus [13]),MIC [14],CC50 at 48 h [15],MIC (Streptococcus pneumoniae),MIC (Pseudomonas aeruginosa [16])
CO/N=C1\CN(c2nc3c(cc2F)c(=O)c(C(=O)O)cn3C2CC2)CCC1(C)N (stereo not given),16 µg/mL,16 µg/mL,16 µg/mL,2 µg/mL,0.25 µg/mL,16 µg/mL,64 µg/mL,0.25 µg/mL,16 µg/mL,4 µg/mL,0.25 µg/mL,8 µg/mL,0.25 µg/mL,0.25 µg/mL,77.4 µM,4 µg/mL,16 µg/mL
CCO/N=C1\CN(c2nc3c(cc2F)c(=O)c(C(=O)O)cn3C2CC2)CCC1(C)N (stereo not given),> 128 µg/mL,> 128 µg/mL,> 128 µg/mL,> 128 µg/mL,0.125 µg/mL,> 128 µg/mL,> 128 µg/mL,0.25 µg/mL,> 128 µg/mL,8 µg/mL,0.25 µg/mL,128 µg/mL,0.25 µg/mL,0.25 µg/mL,300 µM,0.25 µg/mL,2 µg/mL
CO/N=C1\CN(c2nc3c(cc2F)c(=O)c(C(=O)O)cn3-c2ccc(F)cc2F)CCC1(C)N (stereo not given),64 µg/mL,> 128 µg/mL,> 128 µg/mL,64 µg/mL,0.25 µg/mL,64 µg/mL,> 128 µg/mL,0.25 µg/mL,64 µg/mL,4 µg/mL,0.25 µg/mL,16 µg/mL,0.25 µg/mL,0.25 µg/mL,93 µM,1 µg/mL,0.25 µg/mL
CCO/N=C1\CN(c2nc3c(cc2F)c(=O)c(C(=O)O)cn3-c2ccc(F)cc2F)CCC1(C)N (stereo not given),32 µg/mL,32 µg/mL,> 128 µg/mL,32 µg/mL,0.25 µg/mL,32 µg/mL,64 µg/mL,0.25 µg/mL,8 µg/mL,4 µg/mL,0.25 µg/mL,16 µg/mL,2 µg/mL,0.25 µg/mL,128 µM,0.25 µg/mL,0.5 µg/mL
CCn1cc(C(=O)O)c(=O)c2cc(F)c(N3CCC(C)(N)/C(=N/OC)C3)c(F)c21 (stereo not given),64 µg/mL,> 128 µg/mL,> 128 µg/mL,64 µg/mL,0.5 µg/mL,32 µg/mL,> 128 µg/mL,0.25 µg/mL,32 µg/mL,4 µg/mL,0.25 µg/mL,128 µg/mL,0.25 µg/mL,0.25 µg/mL,433 µM,0.25 µg/mL,4 µg/mL
CCO/N=C1\CN(c2c(F)cc3c(=O)c(C(=O)O)cn(CC)c3c2F)CCC1(C)N (stereo not given),> 128 µg/mL,> 128 µg/mL,> 128 µg/mL,> 128 µg/mL,0.25 µg/mL,> 128 µg/mL,> 128 µg/mL,0.25 µg/mL,4 µg/mL,4 µg/mL,0.25 µg/mL,> 128 µg/mL,0.25 µg/mL,0.25 µg/mL,592 µM,0.25 µg/mL,64 µg/mL
CO/N=C1\CN(c2c(F)cc3c(=O)c(C(=O)O)cn(CCF)c3c2F)CCC1(C)N (stereo not given),32 µg/mL,32 µg/mL,128 µg/mL,32 µg/mL,0.125 µg/mL,16 µg/mL,32 µg/mL,0.25 µg/mL,128 µg/mL,2 µg/mL,0.25 µg/mL,32 µg/mL,0.25 µg/mL,0.25 µg/mL,36.6 µM,2 µg/mL,0.5 µg/mL
CCO/N=C1\CN(c2c(F)cc3c(=O)c(C(=O)O)cn(C4CC4)c3c2F)CCC1(C)N (stereo not given),> 128 µg/mL,> 128 µg/mL,> 128 µg/mL,> 128 µg/mL,0.5 µg/mL,4 µg/mL,> 128 µg/mL,0.5 µg/mL,4 µg/mL,8 µg/mL,0.5 µg/mL,128 µg/mL,0.5 µg/mL,0.5 µg/mL,288 µM,4 µg/mL,4 µg/mL
CO/N=C1\CN(c2c(F)cc3c(=O)c(C(=O)O)cn(C4CC4)c3c2OC(F)F)CCC1(C)N (stereo not given),> 128 µg/mL,> 128 µg/mL,> 128 µg/mL,> 128 µg/mL,0.25 µg/mL,2 µg/mL,> 128 µg/mL,0.25 µg/mL,8 µg/mL,4 µg/mL,0.25 µg/mL,128 µg/mL,0.25 µg/mL,0.25 µg/mL,1070 µM,0.25 µg/mL,2 µg/mL
CCO/N=C1\CN(c2c(F)cc3c(=O)c(C(=O)O)cn(C4CC4)c3c2OC(F)F)CCC1(C)N (stereo not given),32 µg/mL,128 µg/mL,128 µg/mL,8 µg/mL,0.125 µg/mL,16 µg/mL,128 µg/mL,0.25 µg/mL,8 µg/mL,4 µg/mL,0.25 µg/mL,16 µg/mL,0.25 µg/mL,0.25 µg/mL,518 µM,0.25 µg/mL,16 µg/mL
CCO/N=C1\CN(c2c(F)cc3c(=O)c(C(=O)O)cn(C4CC4)c3c2OC)CCC1(C)N (stereo not given),128 µg/mL,> 128 µg/mL,128 µg/mL,> 128 µg/mL,0.25 µg/mL,1 µg/mL,64 µg/mL,0.25 µg/mL,1 µg/mL,4 µg/mL,0.25 µg/mL,128 µg/mL,0.25 µg/mL,0.25 µg/mL,280 µM,0.25 µg/mL,0.5 µg/mL
CO/N=C1\CN(c2c(F)cc3c(=O)c(C(=O)O)cn4c3c2OC[C@@H]4C)CCC1(C)N (stereo not given in full),> 128 µg/mL,> 128 µg/mL,> 128 µg/mL,> 128 µg/mL,0.25 µg/mL,2 µg/mL,> 128 µg/mL,0.25 µg/mL,16 µg/mL,8 µg/mL,0.25 µg/mL,128 µg/mL,0.25 µg/mL,0.25 µg/mL,1510 µM,0.25 µg/mL,128 µg/mL
CCO/N=C1\CN(c2c(F)cc3c(=O)c(C(=O)O)cn4c3c2OC[C@@H]4C)CCC1(C)N (stereo not given in full),64 µg/mL,64 µg/mL,> 128 µg/mL,2 µg/mL,0.25 µg/mL,64 µg/mL,32 µg/mL,0.25 µg/mL,32 µg/mL,4 µg/mL,0.25 µg/mL,32 µg/mL,0.25 µg/mL,0.25 µg/mL,1160 µM,2 µg/mL,64 µg/mL
COc1c(N2CCNC(C)C2)c(F)cc2c(=O)c(C(=O)O)cn(C3CC3)c12 (stereo not given) [GATIFLOXACIN],4 µg/mL,8 µg/mL,4 µg/mL,2 µg/mL,0.06 µg/mL,0.25 µg/mL,2 µg/mL,0.25 µg/mL,8 µg/mL,1 µg/mL,0.06 µg/mL,4 µg/mL,0.25 µg/mL,0.25 µg/mL,396 µM,0.25 µg/mL,16 µg/mL
CO/N=C1\CN(c2nc3c(cc2F)c(=O)c(C(=O)O)cn3C2CC2)CC1CN (stereo not given) [GEMIFLOXACIN],16 µg/mL,16 µg/mL,16 µg/mL,8 µg/mL,0.125 µg/mL,8 µg/mL,2 µg/mL,0.25 µg/mL,16 µg/mL,2 µg/mL,0.06 µg/mL,4 µg/mL,0.25 µg/mL,0.125 µg/mL,321 µM,0.25 µg/mL,0.25 µg/mL
C[C@H]1COc2c(N3CCN(C)CC3)c(F)cc3c(=O)c(C(=O)O)cn1c23.C[C@H]1COc2c(N3CCN(C)CC3)c(F)cc3c(=O)c(C(=O)O)cn1c23.O [LEVOFLOXACIN],8 µg/mL,16 µg/mL,16 µg/mL,16 µg/mL,0.25 µg/mL,16 µg/mL,4 µg/mL,4 µg/mL,8 µg/mL,,0.125 µg/mL,2 µg/mL,0.125 µg/mL,0.25 µg/mL,,,16 µg/mL
COc1c(N2C[C@@H]3CCCN[C@@H]3C2)c(F)cc2c(=O)c(C(=O)O)cn(C3CC3)c12 [MOXIFLOXACIN],,,,,,,,,,,,,,,161 µM,,

# Reference: ChEMBL document CHEMBL1781961, “Synthesis and in vitro antibacterial activity of 7-(3-alkoxyimino-4-amino-4-methylpiperidin-1-yl) fluoroquinolone derivatives” (Eur J Med Chem, 2011)
